Measurements: paper PMC10041147 (RSC Advances, 2023)

What was measured:
LecA = settings: n.b. = no binding, no reference given; cited from earlier work
[1] = target: T1, Pseudomonas aeruginosa lectin LecA (Pseudomonas aeruginosa, UniProt Q05097); experiment: Electrochemical; settings: LecA sensor, n.b. = no binding; for K d from CV: cyclic voltammetry; for K d from DPV: differential pulse voltammetry
T1 sequence (Q05097 1-122): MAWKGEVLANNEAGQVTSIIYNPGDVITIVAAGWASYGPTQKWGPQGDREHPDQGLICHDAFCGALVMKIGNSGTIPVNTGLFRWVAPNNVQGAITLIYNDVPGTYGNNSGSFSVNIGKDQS
How it was run: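 P. aeruginosa LecA (commercial, ≥70%) coupled at 10 μM for 1 h to an EDC/NHS-activated MUA/DTT layer on a gold nanoparticle–graphene screen-printed electrode, then blocked 30 min with 1% BSA. Sugars titrated in 10 mM PBS with 1 mM CaCl2 and 1 mM MnCl2. Read in 25 mM [Fe(CN)6]3−/4− with 0.2 M KCl at 25 °C. CV: −0.2 to 0.8 V, 0.05 V s−1. DPV: −0.2 to 0.5 V. Reduction-peak Δip fitted to a one-site model.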

ConA = settings: read-out: Reported Kd; cited from earlier work

| Molecule | Reported Kd (LecA) | K d from CV [1] | K d from DPV [1] | Kd (ConA) [µM] |
| --- | --- | --- | --- | --- |
| mannan [mannan (4)] | n.b. | n.b. | n.b. | 3 |
| OC[C@H]1OC(O)[C@@H](O)[C@@H](O)[C@@H]1O (some centres unmarked) [mannose (3), mannose] | n.b. | n.b. | n.b. | 57 |
